Test results as given in ChEMBL document CHEMBL1124098, “N-terminal requirements of small peptide anticoagulants based on hirudin54-65” (J Med Chem, 1988).
Starred links: 1 amine or outer side, 2 acyl side, 3 side chain; linkers in the order of their positions; H or OH if unused. Non-standard residues stand in square brackets, D forms with d. Residues, ends and D or L forms follow the SMILES beside them. *: point of attachment. Hydrocinnamoyl = O=C(CCc1ccccc1)*; Phg = N[C@H](C(=O)O)c1ccccc1; Suc = O=C(CCC(=O)[*:2])[*:1]; X1 = O=C(/C=C/c1ccccc1)*; Bz = O=C(c1ccccc1)*

Assay: In vitro Inhibition of fibrin clot formation relative to a blank control after thrombin addition to plasma in human
Format: functional, cell-free
How it was run: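 Fasted donor human plasma collected in 0.1% EDTA (final), filter-sterilized, stored at -20 °C. Bovine thrombin (0.2 pmol) preincubated with peptide 10 min at 24 °C. Then 1:10 diluted plasma in NaCl/sodium phosphate was added. Buffer pH 7.4 with 0.1% BSA.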

Row | Molecule | IC50 [µM]
1 | CC[C@H](C)[C@H](NC(=O)[C@H](CCC(=O)O)NC(=O)[C@H](CCC(=O)O)NC(=O)c1ccccc1)C(=O)N1CCC[C@H]1C(=O)N[C@@H](CCC(=O)O)C(=O)N[C@@H](CCC(=O)O)C(=O)N[C@@H](Cc1ccc(O)cc1)C(=O)N[C@@H](CC(C)C)C(N)=O (Bz-EEIPEEYL-NH2) | > 250
2 | CC[C@H](C)[C@H](NC(=O)[C@H](CCC(=O)O)NC(=O)[C@H](CCC(=O)O)NC(=O)[C@@H](NC(=O)[C@H](CC(=O)O)NC(=O)CN)c1ccccc1)C(=O)N1CCC[C@H]1C(=O)N[C@@H](CCC(=O)O)C(=O)N[C@@H](CCC(=O)O)C(=O)N[C@@H](Cc1ccc(O)cc1)C(=O)N[C@@H](CC(C)C)C(=O)N[C@@H](CCC(N)=O)C(=O)O (H-GD[Phg]EEIPEEYLQ-OH) | > 250
3 | CC[C@H](C)[C@H](NC(=O)[C@H](CCC(=O)O)NC(=O)[C@H](CCC(=O)O)NC(=O)CCc1ccccc1)C(=O)N1CCC[C@H]1C(=O)N[C@@H](CCC(=O)O)C(=O)N[C@@H](CCC(=O)O)C(=O)N[C@@H](Cc1ccc(O)cc1)C(=O)N[C@@H](CC(C)C)C(N)=O (Hydrocinnamoyl-EEIPEEYL-NH2) | > 250
4 | CC[C@H](C)[C@H](NC(=O)[C@H](CCC(=O)O)NC(=O)[C@H](CCC(=O)O)NC(=O)[C@H](Cc1ccccc1)NC(=O)CCC(=O)O)C(=O)N1CCC[C@H]1C(=O)N[C@@H](CCC(=O)O)C(=O)N[C@@H](CCC(=O)O)C(=O)N[C@@H](Cc1ccc(O)cc1)C(=O)N[C@@H](CC(C)C)C(=O)N[C@@H](CCC(N)=O)C(=O)O (Suc-FEEIPEEYLQ-OH) | 1.7
5 | CC[C@H](C)[C@H](NC(=O)[C@H](CCC(=O)O)NC(=O)[C@H](CCC(=O)O)NC(=O)/C=C/c1ccccc1)C(=O)N1CCC[C@H]1C(=O)N[C@@H](CCC(=O)O)C(=O)N[C@@H](CCC(=O)O)C(=O)N[C@@H](Cc1ccc(O)cc1)C(=O)N[C@@H](CC(C)C)C(N)=O (X1-EEIPEEYL-NH2) | > 250
6 | H-FEEIPEEYLQ-OH | 34
